The source of these data is ChEMBL document CHEMBL4610036, “Discovery of small molecule antagonists of chemokine receptor CXCR6 that arrest tumor growth in SK-HEP-1 mouse xenografts as a model of hepatocellular carcinoma” (Bioorg Med Chem Lett, 2020).

pIC50: −log10 of the molar value. Active and inactive are the calls of the source. The calls are words filed in the database; no cut-off is given here. Where only a bound is given, the exact number is not on record here.

Data set [1] has as its target T1, C-X-C chemokine receptor type 6 (Homo sapiens, UniProt O00574). Briefly: Antagonist activity at Prolink-tagged human CXCR6 receptor assessed as inhibition of CXCL16-induced beta-arrestin recruitment by DiscoveRx cell based assay. (Arrestin recruitment assays detect the binding of arrestin to an activated receptor.)
Target sequence in this assay (O00574 whole entry): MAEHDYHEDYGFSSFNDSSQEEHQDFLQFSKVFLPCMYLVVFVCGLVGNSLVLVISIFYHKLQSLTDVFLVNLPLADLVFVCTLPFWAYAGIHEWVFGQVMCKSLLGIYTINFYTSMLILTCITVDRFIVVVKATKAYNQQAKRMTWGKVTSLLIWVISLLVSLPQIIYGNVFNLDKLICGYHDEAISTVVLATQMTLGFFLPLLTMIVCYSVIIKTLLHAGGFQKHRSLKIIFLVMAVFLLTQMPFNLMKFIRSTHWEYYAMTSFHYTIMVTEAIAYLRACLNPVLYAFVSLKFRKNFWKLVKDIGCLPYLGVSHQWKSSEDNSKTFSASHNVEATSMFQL
In data set [2] the target is T1, C-X-C chemokine receptor type 6. As to the kind of experiment: Antagonist activity at Prolink-tagged human CXCR6 receptor assessed as inhibition of CXCL16-induced beta-arrestin recruitment by DiscoveRx cell based assay relative to control. The arrangement: concentration or dose not given beside the values. Conditions: concentration not given here. The method, boiled down:
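CXCR6 β-arrestin cells in assay media without G418/hygromycin, 800 cells/well, grown overnight at 37 °C; compounds added acoustically (DMSO ≤0.3%), then 20 nM CXCL16 (final) for 90 min at 37 °C. PathHunter luminescence read. Normalized between CXCL16-alone and no-ligand wells; four-parameter fit with Hill slope fixed at 1; at least two runs on different days, averaged pIC50 ± SD.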
Target sequence in this assay (O00574 whole entry, looked up): as the sequence (O00574 whole entry) above

The target is the same in data set [3]. Briefly: Antagonist activity at Prolink-tagged human CXCR6 receptor assessed as inhibition of forskolin-induced cAMP accumulation by DiscoveRx cell based assay. Format: functional. Put shortly: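 Lance Ultra TR-FRET cAMP assay in CXCR6 β-arrestin cells, 500 cells/well in OptiMEM/2% FBS, grown overnight. Compound added, then forskolin (2.5 mM stock) in HBSS/HEPES/BSA/RO-20-1724 with or without 20 nM CXCL16, 30 min at room temperature. Eu-cAMP tracer and ULight anti-cAMP antibody added, read after 30 min. Curve fit with Hill slope 1; ≥2 independent runs.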
Target sequence in this assay (O00574 whole entry): as above

For data set [4] the target is unchanged. Briefly: Antagonist activity at Prolink-tagged human CXCR6 receptor assessed as inhibition of forskolin-induced cAMP accumulation by DiscoveRx cell based assay relative to control. The conditions noted are these: concentration not given here. It counts as functional. Also noted: concentration or dose not given beside the values. Put shortly: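 CXCR6 β-arrestin cells in OptiMEM with 2% FBS, 500 cells/well, grown overnight; compounds added, then forskolin with 20 nM CXCL16 (stock concentrations) in HBSS/HEPES/BSA with RO-20-1724, 30 min at room temperature. cAMP read by LANCE Ultra TR-FRET after a further 30 min. Hill slope fixed at 1; at least two runs on different days, averaged pIC50 ± SD.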
On the technique in general: Cyclic AMP is a second messenger, typically raised through Gs and lowered through Gi signalling.
Target sequence in this assay (O00574 whole entry, looked up): as the sequence (O00574 whole entry) above

Data set [5] addresses T2, C-C chemokine receptor type 6 (Homo sapiens, UniProt P51684).
T2 sequence (P51684 whole entry): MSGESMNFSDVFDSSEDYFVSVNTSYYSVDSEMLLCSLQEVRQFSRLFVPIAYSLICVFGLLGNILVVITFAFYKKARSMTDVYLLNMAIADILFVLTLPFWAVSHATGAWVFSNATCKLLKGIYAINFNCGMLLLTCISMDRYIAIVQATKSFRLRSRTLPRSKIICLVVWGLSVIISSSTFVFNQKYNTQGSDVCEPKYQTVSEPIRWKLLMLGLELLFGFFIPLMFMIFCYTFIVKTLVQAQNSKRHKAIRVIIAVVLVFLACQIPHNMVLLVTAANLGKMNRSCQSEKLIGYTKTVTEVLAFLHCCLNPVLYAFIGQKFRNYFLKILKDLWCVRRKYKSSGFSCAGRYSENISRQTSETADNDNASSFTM
Briefly: Antagonist activity at human CCR6.

The target in data set [6] is T3, C-X-C chemokine receptor type 5 (Homo sapiens, UniProt P32302).
T3 sequence (P32302 whole entry): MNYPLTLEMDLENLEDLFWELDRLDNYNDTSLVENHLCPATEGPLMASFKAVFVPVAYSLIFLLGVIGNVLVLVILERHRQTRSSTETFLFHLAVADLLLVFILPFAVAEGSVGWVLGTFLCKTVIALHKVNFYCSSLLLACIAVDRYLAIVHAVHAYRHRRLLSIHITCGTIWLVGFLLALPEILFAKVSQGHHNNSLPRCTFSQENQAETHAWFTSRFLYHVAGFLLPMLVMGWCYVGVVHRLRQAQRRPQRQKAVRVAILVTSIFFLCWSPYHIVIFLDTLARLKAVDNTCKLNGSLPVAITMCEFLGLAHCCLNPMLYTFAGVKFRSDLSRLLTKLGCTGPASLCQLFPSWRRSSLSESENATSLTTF
Briefly: Antagonist activity at human CXCR5.

Data set [7] addresses C-X-C chemokine receptor type 4 (Homo sapiens, UniProt P61073). Briefly: Antagonist activity at human CXCR4.
The target in data set [8] is T4, C-X-C chemokine receptor type 6 (Mus musculus, UniProt Q9EQ16).
T4 sequence (Q9EQ16 whole entry): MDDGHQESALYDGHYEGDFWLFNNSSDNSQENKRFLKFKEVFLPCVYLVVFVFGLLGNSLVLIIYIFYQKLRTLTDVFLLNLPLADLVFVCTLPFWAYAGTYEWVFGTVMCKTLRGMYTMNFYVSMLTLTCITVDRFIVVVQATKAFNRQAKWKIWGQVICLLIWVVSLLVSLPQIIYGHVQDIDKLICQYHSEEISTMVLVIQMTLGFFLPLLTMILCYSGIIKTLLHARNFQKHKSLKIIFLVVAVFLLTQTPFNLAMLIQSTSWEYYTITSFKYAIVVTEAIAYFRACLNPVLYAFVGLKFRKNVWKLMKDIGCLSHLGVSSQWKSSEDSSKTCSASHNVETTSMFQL
Briefly: Antagonist activity at mouse CXCR6 by DiscoveRx cell based beta-arrestin assay.

Data set [9] can be described thus: Ratio of solubility of compound in aqueous buffer at pH 5 to 7.4 to IC50 for Prolink-tagged human CXCR6 receptor by DiscoveRx cell based assay. Format: physicochemical.
A short description of data set [10]: Stability in mouse plasma. It counts as ADME, cell-free.
Data set [11] can be described thus: Stability in human plasma. It counts as ADME, cell-free.
Data set [12] can be described thus: Toxicity in human liver microsomes. The arrangement: species or system Microsome. On the technique in general: Liver microsomes are vesicles of endoplasmic reticulum, rich in cytochrome P450 enzymes.
The nature of data set [13]: Drug metabolism in human liver microsomes incubated up to 1 hr. It counts as ADME, Microsome. The conditions noted are these: read-out: Drug metabolism. Put shortly:
(§1)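 Liver microsomes (1.0 mg/mL) preincubated with compound (1 μM final) for 10 min at 37 °C. Reaction started with NADPH-generating system (NADP+, glucose-6-phosphate, G6PDH, MgCl2) in 100 mM potassium phosphate, pH 7.4. Sampled at 0, 5, 15, 30 and 60 min; percent remaining at 1 hr reported.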

Data set [14] can be described thus: Drug metabolism in mouse liver microsomes incubated up to 1 hr. Format: ADME, Microsome. Conditions: read-out: Drug metabolism. The method, boiled down:
as §1

The nature of data set [15]: Clearance in mouse at 5 mg/kg, iv. The conditions noted are these: in vivo. Format: ADME, organism-based.
Data set [16] can be described thus: Volume of distribution at steady state in mouse at 5 mg/kg, iv. It counts as ADME, organism-based. Conditions: in vivo, read-out: Vdss.
Data set [17] is described as follows: Half life in mouse at 5 mg/kg, iv. Format: ADME, organism-based. Conditions: in vivo.
Data set [18] is described as follows: Cmax in mouse at 10 mg/kg, po. It counts as ADME, organism-based. The arrangement: dose 10 mg/kg, route oral. The conditions noted are these: in vivo. Put shortly:
(§2)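 Mice dosed orally by gavage, dose volume set by morning body weight. Serial blood samples (~30 μl) from submandibular or saphenous vein into K2EDTA. Plasma separated by centrifugation at 3000 g, stored at −70 °C, analysed by LC/MS/MS.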

Data set [19] is described as follows: Half life in mouse at 10 mg/kg, po. Conditions: in vivo. It counts as ADME, organism-based. The method, boiled down:
as §2

Data set [20] is described as follows: AUC in mouse at 10 mg/kg, po. It counts as ADME, organism-based. The conditions noted are these: in vivo. Put shortly: as §2
For data set [21], the system named is SK-HEP1. Briefly: Toxicity in human SKHEP1 cells assessed as effect on cell viability after 72 hrs. It counts as cell-based. The conditions noted are these: sk-hep1, 72 h.
The target in data set [22] is T1, C-X-C chemokine receptor type 6. As to the kind of experiment: Inhibition of CXCR6-mediated cell invasion in human SKHEP1 cells after 72 hrs by transwell assay. It counts as cell-based. The conditions noted are these: SK-HEP1. The method, boiled down:
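SK-HEP-1 cells, 100k/well in 0.2% FBS, seeded in upper chamber of a chemotaxis plate coated with matrigel (250 μg/ml). CXCL16 (0.6 μg/ml) in lower chamber; compound in both chambers. Kept at 37 °C, 5% CO2 and imaged hourly in IncuCyte. Migration quantified as confluence from phase-contrast images.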
Target sequence in this assay (O00574 whole entry, looked up): as the sequence (O00574 whole entry) above

Data set [23] in a line: Toxicity in NOD/SCID mouse xenografted with human SKHEP1 cells assessed as animal death at 30 to 60 mg/kg, po administered on day 4 to day 30 post-tumor cell inoculation. Format: organism-based, SK-HEP1. The conditions noted are these: in vivo.
A short description of data set [24]: Toxicity in NOD/SCID mouse xenografted with human SKHEP1 cells assessed as effect on behavior phenotypes at 30 to 60 mg/kg, po administered on day 4 to day 30 post-tumor cell inoculation. It counts as organism-based, SK-HEP1. The conditions noted are these: in vivo.
The test system of data set [25] is SK-HEP1. As to the kind of experiment: Antitumor activity against human SKHEP1 cells xenografted in NOD/SCID mouse assessed as tumor weight at 30 mg/kg, po administered on day 4 to day 30 post-tumor cell inoculation (reference value: 151 +/- 66 mg). It counts as functional.
The subject of data set [26] is SK-HEP1. As to the kind of experiment: Antitumor activity against human SKHEP1 cells xenografted in NOD/SCID mouse assessed as tumor weight at 60 mg/kg, po administered on day 4 to day 30 post-tumor cell inoculation (reference value: 151 +/- 66 mg). Format: functional.
The subject of data set [27] is SK-HEP1. As to the kind of experiment: Antitumor activity against human SKHEP1 cells xenografted in NOD/SCID mouse assessed as inhibition of tumor growth at 30 to 60 mg/kg, po administered on day 4 to day 30 post-tumor cell inoculation. Format: functional, organism-based.
Data set [28] is described as follows: Toxicity in NOD/SCID mouse xenografted with human SKHEP1 cells assessed as animal weight at 30 to 60 mg/kg, po administered on day 4 to day 30 post-tumor cell inoculation. Format: organism-based, SK-HEP1. The conditions noted are these: in vivo.
For data set [29], the system named is CXCR6 receptor (Prolink-tagged, human). Briefly: Safety index, ratio of LC50 for toxicity in human liver microsomes to IC50 for Prolink-tagged human CXCR6 receptor. The conditions noted are these: read-out: Ratio LC50/IC50.

Chain of C-X-C chemokine receptor type 4 (P61073 whole entry): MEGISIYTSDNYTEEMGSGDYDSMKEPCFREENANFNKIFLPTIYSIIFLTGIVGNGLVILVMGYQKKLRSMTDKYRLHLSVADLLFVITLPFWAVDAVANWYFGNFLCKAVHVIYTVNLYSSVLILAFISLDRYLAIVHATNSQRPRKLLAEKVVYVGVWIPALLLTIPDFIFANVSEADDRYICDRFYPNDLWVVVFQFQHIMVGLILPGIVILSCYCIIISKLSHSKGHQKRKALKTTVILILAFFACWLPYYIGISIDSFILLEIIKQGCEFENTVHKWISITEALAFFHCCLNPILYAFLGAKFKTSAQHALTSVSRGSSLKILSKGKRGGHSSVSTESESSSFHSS

On to `COc1cc(C(=O)N[C@@H]2C[C@H]3CCC[C@@H](C2)N3CC(=O)Nc2ccccc2Cl)cc(OC)c1OC`, for which the pIC50 in data set [1] was 6.85; in data set [3], 5.85; in data set [5] it was under 4.10; in data set [6], under 4.10; in [7] it was under 4.10; in [8], 4.74. Also, the inhibition in [2] was determined as 100%; in data set [4], 102%.

As for `COc1cc(C(=O)N[C@@H]2C[C@H]3CCC[C@@H](C2)N3Cc2nc3c(C(F)(F)F)cccc3s2)cc(OC)c1OC`, the pIC50 in data set [1] is 7.40; in [8], under 4.40. The inhibition was 103% in data set [2], 98% in data set [4] and “Dose-dependent effect” in data set [22]. In addition, in data set [9], the Ratio result is “>= 10”. For the same molecule, the Stability entry in data set [10] and in data set [11] was “Stable” each time. Also, in data set [12], the LC50 entry is “>= 25 uM”. In addition, the metabolised at 1 h in data set [13] and in [14] was 100% throughout. This molecule also gave a clearance in [15] of 28.4 mL/min/kg. Besides, the Vd in data set [16] was determined as 3.32 L/kg. Further, the half-life was 1.58 h in data set [17] and 2.82 h in [19]. The same molecule registered a peak concentration (Cmax) in data set [18] of 798 ng/mL. In [20], this molecule showed an AUC of 2050 ng·h/mL. The Activity result is “Non-Toxic” in the data set on SK-HEP1 [21]; “Non-Toxic” in data set [23]; “Non-Toxic” in data set [24]; 59 mg in the data set on SK-HEP1 [25]; 55 mg in the data set with SK-HEP1 [26]; “Non-Toxic” in data set [28]. In addition, the result in the data set with SK-HEP1 [27] was Active. For the same molecule, the selectivity ratio in data set [29] is over 40.

For orientation: pIC50 means the negative decadic logarithm of the IC50, by convention in mol/L. For orientation: inhibition means the change of the read-out against control, counted positive when it falls. As a reminder, the clearance is the volume of plasma or blood freed of the substance per unit of time. The term half-life denotes the time in which the quantity being followed falls by half. What is called Cmax is the maximum level reached in the sampled fluid or tissue. Usually AUC stands for concentration integrated over time.
